According to ChEMBL document CHEMBL3098086, “Synthesis and biological evaluation of α-triazolyl chalcones as a new type of potential antimicrobial agents and their interaction with calf thymus DNA and human serum albumin” (Eur J Med Chem, 2014):
Values after ≈ are worked out from the molar mass of the structure shown.

Key:
Candida = assay: Antifungal activity against Candida mycoderma ATCC 96918 after 24 hrs by micro broth dilution method; assay type: functional; settings: ATCC 96918, 24 h
In short: (§1)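 Fungi: C. albicans ATCC 76615 and C. mycoderma ATCC 96918. MICs by two-fold broth microdilution in 96-well plates per NCCLS. Fluconazole served as positive control.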

Candida albicans = assay: Antifungal activity against Candida albicans ATCC 76615 after 24 hrs by micro broth dilution method; assay type: functional; settings: ATCC 76615, 24 h; in short: as §1
Bacillus = assay: Antibacterial activity against Bacillus proteus ATCC 13315 after 24 hrs by twofold serial dilution method; assay type: functional; settings: ATCC 13315, 24 h
In short: (§2)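 Bacterial strains: S. aureus ATCC 25923, B. subtilis ATCC 21216, M. luteus ATCC 4698, E. coli JM109, P. aeruginosa ATCC 27853, B. proteus ATCC 13315. MICs by two-fold broth microdilution in 96-well plates per NCCLS. Chloromycin and Norfloxacin served as positive controls.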

Pseudomonas aeruginosa = assay: Antibacterial activity against Pseudomonas aeruginosa ATCC 27853 after 24 hrs by twofold serial dilution method; assay type: functional; settings: ATCC 27853, 24 h; in short: as §2
Escherichia coli = assay: Antibacterial activity against Escherichia coli JM109 after 24 hrs by twofold serial dilution method; assay type: functional; settings: JM109, 24 h; in short: as §2
Salmonella typhi = assay: Antibacterial activity against Bacillus typhi after 24 hrs by twofold serial dilution method; assay type: functional, Salmonella enterica subsp. enterica serovar Typhi; settings: Salmonella enterica
In short: (§3)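 Two-fold broth microdilution per NCCLS recommendations. The MIC was read as the minimum inhibitory concentration. Chloromycin and Norfloxacin served as positive controls. Strains were Bacillus typhi (Gram-negative panel) and methicillin-resistant S. aureus N315.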

Micrococcus luteus = assay: Antibacterial activity against Micrococcus luteus ATCC 4698 after 24 hrs by twofold serial dilution method; assay type: functional; settings: ATCC 4698, 24 h; in short: as §2
Bacillus subtilis = assay: Antibacterial activity against Bacillus subtilis ATCC 21216 after 24 hrs by twofold serial dilution method; assay type: functional; settings: ATCC 21216, 24 h; in short: as §2
Staphylococcus aureus [1] = assay: Antibacterial activity against Staphylococcus aureus ATCC 25923 after 24 hrs by twofold serial dilution method; assay type: functional; settings: ATCC 25923, 24 h; in short: as §2
Staphylococcus aureus [2] = assay: Antibacterial activity against methicillin-resistant staphylococcus aureus N315 after 24 hrs by twofold serial dilution method; assay type: functional; settings: N315, 24 h; in short: as §3

Structure (SMILES) | MIC (Candida) [mg/L] | MIC (Candida albicans) [mg/L] | MIC (Bacillus) [mg/L] | MIC (Pseudomonas aeruginosa) [mg/L] | MIC (Escherichia coli) [mg/L] | MIC (Salmonella typhi) [mg/L] | MIC (Micrococcus luteus) [mg/L] | MIC (Bacillus subtilis) [mg/L] | MIC (Staphylococcus aureus [1]) [mg/L] | MIC (Staphylococcus aureus [2]) [mg/L]
O=C(/C(=C/c1ccc(Cl)cc1)n1cncn1)c1ccc(Cl)cc1 | 64 (≈ 186 µM) | 64 (≈ 186 µM) | 32 (≈ 93 µM) | 8 (≈ 23.2 µM) | 16 (≈ 46.5 µM) | 16 (≈ 46.5 µM) | 64 (≈ 186 µM) | 32 (≈ 93 µM) | 32 (≈ 93 µM) | 32 (≈ 93 µM)
O=C(/C(=C/c1ccc(F)cc1)n1cncn1)c1ccc(F)cc1F | 64 (≈ 194 µM) | 64 (≈ 194 µM) | 16 (≈ 48.6 µM) | 32 (≈ 97.2 µM) | 32 (≈ 97.2 µM) | 32 (≈ 97.2 µM) | 32 (≈ 97.2 µM) | 64 (≈ 194 µM) | 64 (≈ 194 µM) | 128 (≈ 389 µM)
Cc1ccc(/C=C(/C(=O)c2ccc(F)cc2F)n2cncn2)cc1 | 16 (≈ 49.2 µM) | 16 (≈ 49.2 µM) | 64 (≈ 197 µM) | 16 (≈ 49.2 µM) | 32 (≈ 98.4 µM) | 64 (≈ 197 µM) | 64 (≈ 197 µM) | 64 (≈ 197 µM) | 32 (≈ 98.4 µM) | 32 (≈ 98.4 µM)
COc1ccc(/C=C(/C(=O)c2ccc(F)cc2F)n2cncn2)cc1 | 32 (≈ 93.8 µM) | 16 (≈ 46.9 µM) | 8 (≈ 23.4 µM) | 16 (≈ 46.9 µM) | 16 (≈ 46.9 µM) | 32 (≈ 93.8 µM) | 16 (≈ 46.9 µM) | 8 (≈ 23.4 µM) | 8 (≈ 23.4 µM) | 4 (≈ 11.7 µM)
O=C(/C(=C/c1ccccc1)n1cncn1)c1ccc(Cl)cc1 | 64 (≈ 207 µM) | 16 (≈ 51.7 µM) | 64 (≈ 207 µM) | 256 (≈ 826 µM) | 128 (≈ 413 µM) | 64 (≈ 207 µM) | 64 (≈ 207 µM) | 64 (≈ 207 µM) | 64 (≈ 207 µM) | 32 (≈ 103 µM)
CN(C)c1ccc(/C=C(/C(=O)c2ccc(F)cc2F)n2cncn2)cc1 | 64 (≈ 181 µM) | 16 (≈ 45.2 µM) | 64 (≈ 181 µM) | 256 (≈ 722 µM) | 128 (≈ 361 µM) | 64 (≈ 181 µM) | 64 (≈ 181 µM) | 64 (≈ 181 µM) | 64 (≈ 181 µM) | 32 (≈ 90.3 µM)
Cc1ccc(C(=O)/C(=C/c2ccccc2)n2cncn2)c(C)c1 | 256 (≈ 844 µM) | 128 (≈ 422 µM) | 128 (≈ 422 µM) | 256 (≈ 844 µM) | 256 (≈ 844 µM) | 128 (≈ 422 µM) | 256 (≈ 844 µM) | 128 (≈ 422 µM) | 128 (≈ 422 µM) | 64 (≈ 211 µM)
O=C(/C(=C/c1ccc(Cl)cc1)n1cncn1)c1ccc(F)cc1F | 16 (≈ 46.3 µM) | 16 (≈ 46.3 µM) | 64 (≈ 185 µM) | 128 (≈ 370 µM) | 64 (≈ 185 µM) | 32 (≈ 92.6 µM) | 64 (≈ 185 µM) | 32 (≈ 92.6 µM) | 16 (≈ 46.3 µM) | 32 (≈ 92.6 µM)
Cc1ccc(C(=O)/C(=C/c2ccccc2)n2cncn2)cc1C | 256 (≈ 844 µM) | 16 (≈ 52.7 µM) | 128 (≈ 422 µM) | 128 (≈ 422 µM) | 16 (≈ 52.7 µM) | 128 (≈ 422 µM) | 128 (≈ 422 µM) | 64 (≈ 211 µM) | 256 (≈ 844 µM) | 256 (≈ 844 µM)
O=C(N[C@H](CO)[C@H](O)c1ccc([N+](=O)[O-])cc1)C(Cl)Cl [CHLORAMPHENICOL] |  |  | 32 (≈ 99 µM) | 32 (≈ 99 µM) | 32 (≈ 99 µM) | 32 (≈ 99 µM) | 8 (≈ 24.8 µM) | 32 (≈ 99 µM) | 16 (≈ 49.5 µM) | 16 (≈ 49.5 µM)
